Values joined by “and” are separate entries in the source; they are usually repeats but may differ in a detail not shown here. Equal values may be shown once. Active and inactive are the calls of the source.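 How the source made its calls: active means compounds cutting cell viability whose fitted half-maximal concentration is at most twice the top tested dose; inconclusive means flat loss between 30% and 70%, or poor curve fit; inactive means opposite effect, flat within 30%, or weaker potency.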
System: not listed separately
Experiment: cell viability loss, SR-BI-overexpressing CHO line – CellTiter-Glo luminescence, 24 h, dry powder, set 3, cytotoxicity control for SR-BI HDL uptake inhibitor project, dose response (AID 588826)
Settings: ldlA[mSR-BI] CHO cells viability, CellTiter-Glo ATP, 24 h; at 11 µM (top of the series)
Summary of the method: (§1)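 system = ldlA cells expressing mouse scavenger receptor SR-BI | schedule = 24 h compound exposure at 37 °C, read 10 min after reagent | buffer or medium = Ham's F12 growth medium with 10% FCS | measure = cell viability IC50 | technique = CellTiter-Glo luminescence measuring cellular ATP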

Which activity change, negative = cytotoxicity does the source give for `CC(C)NC(=O)Nc1cccc2c1O[C@H](CN(C)Cc1ccc(Cl)c(Cl)c1)[C@@H](C)CN([C@@H](C)CO)C2=O` here?
The activity change, negative = cytotoxicity was 6.58% (inactive).

Same assay, conditions: ldlA[mSR-BI] CHO cells viability, CellTiter-Glo ATP, 24 h; at 30 µM (top of the series)

For `C[C@@H]1CN([C@@H](C)CO)C(=O)Cc2cc(NC(=O)Nc3ccc(C(F)(F)F)cc3)ccc2O[C@@H]1CN(C)S(=O)(=O)c1ccc(Cl)cc1`, which activity change, negative = cytotoxicity is on record?
Its activity change, negative = cytotoxicity is -40.4% (inactive).

Same assay, conditions: ldlA[mSR-BI] CHO cells viability, CellTiter-Glo ATP, 24 h; at 35 µM (top of the series)

With `C[C@@H]1CN([C@H](C)CO)C(=O)c2cc(NC(=O)Cc3cn(C)c4ccccc34)ccc2O[C@H]1CN(C)S(=O)(=O)c1ccc(F)cc1` as the compound, how does the activity change, negative = cytotoxicity read?
Its activity change, negative = cytotoxicity is -4.67% (inactive).

For `CCC(=O)N1CCc2cc(-c3csc(NC(=O)c4cccc(C#N)c4)n3)ccc21`, which activity change, negative = cytotoxicity is on record?
Its activity change, negative = cytotoxicity is -0.356% (inactive).

With `CC1CCC/C=C/C2CC(O)CC2C(O)/C=C\C(=O)O1` (stereo not given) as the compound, how does the activity change, negative = cytotoxicity read?
Its activity change, negative = cytotoxicity is -9.81% (inactive).

For `COc1cc(OC)cc(C(=O)Nc2nc(-c3ccc4c(c3)CCN4C(=O)OC(C)(C)C)cs2)c1`, which activity change, negative = cytotoxicity is on record?
Its activity change, negative = cytotoxicity is 5.45% (inactive).

For `CCC(=O)N1CC(C)(C)c2cc(-c3csc(NC(=O)c4cc(OC)cc(OC)c4)n3)ccc21`, which activity change, negative = cytotoxicity is on record?
The activity change, negative = cytotoxicity was -3.5% (inactive).

With `C[C@H](C(=O)NC1CCCC1)N(C(=O)Cn1nnc(-c2ccc3c(c2)OCO3)n1)C1CCCCC1` as the compound, how does the activity change, negative = cytotoxicity read?
Its activity change, negative = cytotoxicity is -10.6% (inactive).

With `COCC(=O)N1CCc2cc(-c3csc(NC(=O)c4cc(OC)cc(OC)c4)n3)ccc21` as the compound, how does the activity change, negative = cytotoxicity read?
The activity change, negative = cytotoxicity was 4.05% (inactive).

Which activity change, negative = cytotoxicity does the source give for `CCC(=O)N1CCc2cc(-c3csc(NC(=O)c4cccc(OC)c4)n3)ccc21` here?
The activity change, negative = cytotoxicity was 3.32% (inactive).

With `COc1cc(OC)cc(C(=O)Nc2nc(-c3ccc4c(c3)CCN4C(=O)CN(C)C)cs2)c1` as the compound, how does the activity change, negative = cytotoxicity read?
The activity change, negative = cytotoxicity was -10.2% (inactive).

With `CC(C)(Sc1cc(C(C)(C)C)c(O)c(C(C)(C)C)c1)Sc1cc(C(C)(C)C)c(O)c(C(C)(C)C)c1` as the compound, how does the activity change, negative = cytotoxicity read?
Its activity change, negative = cytotoxicity is -1.63% (inactive).

Which activity change, negative = cytotoxicity does the source give for `COc1ccc(-c2nnn(CC(=O)N(C3CCCCC3)C(C(=O)NC3CCCC3)C(C)C)n2)cc1OC` (stereo not given) here?
The activity change, negative = cytotoxicity was -15.8% (inactive).

With `COc1ccc(-c2nnn(CC(=O)N(C3CCCC3)C(C)C(=O)NC3CCCC3)n2)cc1OC` (stereo not given) as the compound, how does the activity change, negative = cytotoxicity read?
Its activity change, negative = cytotoxicity is -0.791% (inactive).

Which activity change, negative = cytotoxicity does the source give for `C[C@@H]1CN([C@H](C)CO)C(=O)c2cc(NC(=O)Cc3cn(C)c4ccccc34)ccc2O[C@H]1CN(C)S(=O)(=O)c1ccc(Cl)cc1` here?
The activity change, negative = cytotoxicity was 4.93% (inactive) and -3.5% (inactive) and 6.65% (inactive).

For `CCC(=O)N1CCc2cc(-c3csc(NC(=O)c4ccc(Cl)s4)n3)ccc21`, which activity change, negative = cytotoxicity is on record?
Its activity change, negative = cytotoxicity is -1.8% (inactive).

With `CCC(=O)N1CCc2cc(-c3csc(NC(=O)c4ccc5c(c4)OCO5)n3)ccc21` as the compound, how does the activity change, negative = cytotoxicity read?
The activity change, negative = cytotoxicity was 1.94% (inactive).

With `O=C(CN(C(=O)Cn1nnc(-c2ccc3c(c2)OCO3)n1)C1CCCCC1)NC1CCCC1` as the compound, how does the activity change, negative = cytotoxicity read?
Its activity change, negative = cytotoxicity is -3.34% (inactive).

For `CCC(=O)N1CCc2cc(-c3csc(NC(=O)c4ccco4)n3)ccc21`, which activity change, negative = cytotoxicity is on record?
Its activity change, negative = cytotoxicity is -2.4% (inactive).

With `COc1ccc(-c2nnn(CC(=O)N(C3CCN(C)CC3)C(C)C(=O)NC3CCCC3)n2)cc1OC` (stereo not given) as the compound, how does the activity change, negative = cytotoxicity read?
Its activity change, negative = cytotoxicity is 9.25% (inactive).

Which activity change, negative = cytotoxicity does the source give for `COc1ccc(-c2nnn(CC(=O)N(CC3CCCCC3)C(C)C(=O)NC3CCCC3)n2)cc1OC` (stereo not given) here?
The activity change, negative = cytotoxicity was 3.32% (inactive).

For `CCNC(=O)N1CCc2cc(-c3csc(NC(=O)c4cc(OC)cc(OC)c4)n3)ccc21`, which activity change, negative = cytotoxicity is on record?
The activity change, negative = cytotoxicity was -8.64% (inactive).

With `COc1ccc(-c2cc(CC(=O)N(C3CCCCC3)C(C)C(=O)NC3CCCC3)no2)cc1OC` (stereo not given) as the compound, how does the activity change, negative = cytotoxicity read?
Its activity change, negative = cytotoxicity is 3.77% (inactive).

Which activity change, negative = cytotoxicity does the source give for `CCC(=O)N1CCc2cc(-c3csc(NC(=O)c4ccc(F)c(OC)c4)n3)ccc21` here?
The activity change, negative = cytotoxicity was -12.3% (inactive).

With `CC(=O)N1CCc2cc(-c3nc(NC(=O)c4cccc(OC(F)(F)F)c4)sc3C)ccc21` as the compound, how does the activity change, negative = cytotoxicity read?
Its activity change, negative = cytotoxicity is 1.36% (inactive).

For `CCOC(=O)N1CCC(NC(=O)c2ccc3c(c2)N(Cc2ccc(F)cc2)CCS3)CC1`, which activity change, negative = cytotoxicity is on record?
The activity change, negative = cytotoxicity was -13.6% (inactive).

For `CC(C(=O)NC1CCCC1)N(C(=O)Cn1nnc(-c2ccccc2)n1)C1CCCCC1` (stereo not given), which activity change, negative = cytotoxicity is on record?
Its activity change, negative = cytotoxicity is 4.27% (inactive).

With `COc1ccc(-c2nnn(CC(=O)N(C3CCCCC3)C(C)C(=O)NC3CCCC3)n2)cc1OC` (stereo not given) as the compound, how does the activity change, negative = cytotoxicity read?
Its activity change, negative = cytotoxicity is 37.1% (inactive).

Same assay, conditions: ldlA[mSR-BI] CHO cells viability, CellTiter-Glo ATP, 24 h; at 68 µM (top of the series)

For `CCOc1ccc(NC(=O)CN2CCN(CC(=O)Nc3cc(OC)cc(OC)c3)CC2)cc1`, which activity change, negative = cytotoxicity is on record?
The activity change, negative = cytotoxicity was -0.275% (inactive).

System: ldlA[mSR-BI] CHO cells viability, CellTiter-Glo ATP, 24 h
Experiment: as above
Settings: not given
Summary of the method: as §1

With `CC(C(=O)NC1CCCC1)N(C(=O)Cn1nnc(-c2ccc(Cl)cc2)n1)C1CCCCC1` (stereo not given) as the compound, how does the IC50 read?
The IC50 was 53 µM.

With `Cc1ccc2oc(-c3cccc(NC(=O)c4cc(-n5cnnc5)ccc4Cl)c3)nc2c1` as the compound, how does the IC50 read?
Its IC50 is 39.9 µM.

For `CCCCCCC1CCC/C1=N\NC(N)=S` (stereo not given), which IC50 is on record?
The IC50 was 4.46 µM.

Which IC50 does the source give for `CCOc1ccccc1/C=C/c1onc(C)c1S(=O)(=O)N1CCC(C(=O)NC(C)(C)C)CC1` here?
Its IC50 is 33.8 µM.

With `COc1c(NC(=O)C(=O)c2ccc(OCCN3CCOCC3)c3ccccc23)cc(C(C)(C)C)cc1NS(C)(=O)=O` as the compound, how does the IC50 read?
Its IC50 is 17.8 µM.

Which IC50 does the source give for `C[C@H]1CN([C@@H](C)CO)C(=O)c2cccc(NC(=O)Nc3ccccc3)c2O[C@@H]1CN(C)Cc1ccc(Cl)c(Cl)c1` here?
The IC50 was 16.1 µM.
